Assay results: ChEMBL document CHEMBL1123914, “6-Methylergoline-8-carboxylic acid esters as serotonin antagonists: N1-substituent effects on 5HT2 receptor affinity” (J Med Chem, 1987)

target: T1, Serotonin 2 (5-HT2) receptor (Rattus norvegicus) (UniProt P30994+P08909+P14842); test: Affinity towards 5-hydroxytryptamine 2 receptor by measuring its ability to antagonize serotonin-induced contractions in the rat jugular vein.
How it was run: (§1)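 Rat external jugular vein rings, cannulated and mounted between two L-shaped needles on a force transducer in Krebs bicarbonate buffer. Tissues equilibrated 1–2 h. After control cumulative serotonin contraction curves, vessels were incubated with antagonist for 1 h and the serotonin curves repeated. K_B = [B]/(dose ratio − 1), where dose ratio is agonist ED50 with antagonist over control ED50. Reported as −log K_B.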

T1 sequence (P08909 whole entry, looked up): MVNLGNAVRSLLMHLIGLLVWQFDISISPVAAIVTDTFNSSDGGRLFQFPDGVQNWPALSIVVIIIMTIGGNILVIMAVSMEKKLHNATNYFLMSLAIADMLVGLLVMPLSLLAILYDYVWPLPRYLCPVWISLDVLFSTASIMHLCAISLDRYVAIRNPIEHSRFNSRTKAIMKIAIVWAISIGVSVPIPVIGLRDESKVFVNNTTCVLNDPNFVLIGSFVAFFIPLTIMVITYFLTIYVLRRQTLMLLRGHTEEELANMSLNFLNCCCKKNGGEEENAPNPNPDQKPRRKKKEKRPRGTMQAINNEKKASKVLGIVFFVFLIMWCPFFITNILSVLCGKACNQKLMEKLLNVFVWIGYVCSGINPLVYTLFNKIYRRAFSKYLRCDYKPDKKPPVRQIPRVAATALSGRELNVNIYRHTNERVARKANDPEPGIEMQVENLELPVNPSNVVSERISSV
T1 sequence (P14842 whole entry, looked up): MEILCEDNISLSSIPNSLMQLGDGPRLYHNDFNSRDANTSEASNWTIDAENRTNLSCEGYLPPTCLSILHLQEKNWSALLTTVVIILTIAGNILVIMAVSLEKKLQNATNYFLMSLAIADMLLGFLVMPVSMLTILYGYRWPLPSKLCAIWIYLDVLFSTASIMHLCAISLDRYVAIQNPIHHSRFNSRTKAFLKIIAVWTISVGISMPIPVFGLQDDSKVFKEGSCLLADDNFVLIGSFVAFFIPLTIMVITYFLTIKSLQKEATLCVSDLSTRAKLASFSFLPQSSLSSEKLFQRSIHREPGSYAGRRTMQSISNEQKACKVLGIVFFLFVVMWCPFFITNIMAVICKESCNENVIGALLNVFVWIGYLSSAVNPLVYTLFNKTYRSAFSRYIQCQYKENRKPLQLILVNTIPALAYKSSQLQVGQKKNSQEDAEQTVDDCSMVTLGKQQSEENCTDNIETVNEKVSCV
T1 sequence (P30994 whole entry, looked up): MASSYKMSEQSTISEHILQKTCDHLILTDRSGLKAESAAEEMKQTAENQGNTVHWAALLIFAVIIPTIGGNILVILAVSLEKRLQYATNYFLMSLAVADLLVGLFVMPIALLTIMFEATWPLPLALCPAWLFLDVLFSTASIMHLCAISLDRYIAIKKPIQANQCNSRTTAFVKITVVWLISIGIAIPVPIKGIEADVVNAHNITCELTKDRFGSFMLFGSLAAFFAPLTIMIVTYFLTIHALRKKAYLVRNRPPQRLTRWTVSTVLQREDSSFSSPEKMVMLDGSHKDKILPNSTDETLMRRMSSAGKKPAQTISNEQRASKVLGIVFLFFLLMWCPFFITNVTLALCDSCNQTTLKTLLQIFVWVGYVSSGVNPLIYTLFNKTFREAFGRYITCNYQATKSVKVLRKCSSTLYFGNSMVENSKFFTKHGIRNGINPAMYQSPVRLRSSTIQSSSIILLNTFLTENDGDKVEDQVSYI

| Structure (SMILES) | -Log KB |
| --- | --- |
| CCn1cc2c3c(cccc31)C1CC(C(=O)OC)CN(C)C1C2 (stereo not given) | 8.12 |
| CC(O)C(C)OC(=O)C1CC2c3cccc4c3c(cn4Cc3ccccc3)CC2N(C)C1 (stereo not given) | 7.37 |
| C=CCn1cc2c3c(cccc31)C1CC(C(=O)OCCO)CN(C)C1C2 (stereo not given) | 8.17 |
| COC(=O)C1CC2c3cccc4c3c(cn4Cc3ccccc3)CC2N(C)C1 (stereo not given) | 7.64 |
| CCCn1cc2c3c(cccc31)C1CC(C(=O)OC)CN(C)C1C2 (stereo not given) | 7.72 |
| CCc1c(C)n(CC)c2ccc(N(C)C)cc12 | 6.45 |
| COC(=O)C1CC2c3cccc4c3c(cn4C)CC2N(C)C1 (stereo not given) | 8.23 |
| COC(=O)C1CC2c3cccc4c3c(cn4C(C)C)CC2N(C)C1 (stereo not given) | 8.29 |
| CN1CC(C(=O)OCCO)CC2c3cccc4[nH]cc(c34)CC21 (stereo not given) | 7.62 |
| CN1CC(C(=O)OCCO)CC2c3cccc4c3c(cn4C)CC21 (stereo not given) | 8.63 |
| CC(C)n1cc2c3c(cccc31)C1CC(C(=O)OCCO)CN(C)C1C2 (stereo not given) | 9.13 |
| CCCn1cc2c3c(cccc31)C1CC(C(=O)OC(C)C(C)O)CN(C)C1C2 (stereo not given) | 8.34 |
| CCc1c(C)[nH]c2ccc(N(C)C)cc12 | 4.93 |
| CC(O)C(C)OC(=O)C1CC2c3cccc4c3c(cn4C)CC2N(C)C1 (stereo not given) | 9.26 |
| CN1CC(C(=O)OCCO)CC2c3cccc4c3c(cn4Cc3ccccc3)CC21 (stereo not given) | 8.12 |
| CCc1c(C)n(C)c2ccc(N(C)C)cc12 | 6.51 |
| COC(=O)C1CC2c3cccc4c3c(cn4CC(C)C)CC2N(C)C1 (stereo not given) | 7.57 |
| COC(=O)C1CC2c3cccc4[nH]cc(c34)CC2N(C)C1 (stereo not given) | 8.1 |
| CCc1c(C)n(C(C)C)c2ccc(N(C)C)cc12 | 7.28 |
| CC(C)Cn1cc2c3c(cccc31)C1CC(C(=O)OC(C)C(C)O)CN(C)C1C2 (stereo not given) | 7.53 |
| CCCCCCCCn1cc2c3c(cccc31)C1CC(C(=O)OC(C)C(C)O)CN(C)C1C2 (stereo not given) | < 7 |
| CC(O)C(C)OC(=O)C1CC2c3cccc4[nH]cc(c34)CC2N(C)C1 (stereo not given) | 8.42 |
| C=CCn1cc2c3c(cccc31)C1CC(C(=O)OC)CN(C)C1C2 (stereo not given) | 7.89 |
| CC(O)C(C)OC(=O)C1CC2c3cccc4c3c(cn4C(C)C)CC2N(C)C1 (stereo not given) | 9.76 |
| CC(C)Cn1cc2c3c(cccc31)C1CC(C(=O)OCCO)CN(C)C1C2 (stereo not given) | 7.42 |
| CCn1cc2c3c(cccc31)C1CC(C(=O)OC(C)C(C)O)CN(C)C1C2 (stereo not given) | 8.9 |
| CC(O)C(C)OC(=O)C1CC2c3cccc4c3c(cn4C3CCCCCC3)CC2N(C)C1 (stereo not given) | 7.45 |

target: T1, Serotonin 2 (5-HT2) receptor (Rattus norvegicus); test: Affinity towards 5-hydroxytryptamine 2 receptor by measuring its ability to antagonize serotonin-induced contractions in the rat jugular vein; no appreciable 5-HT2 receptor affinity; how it was run: as §1

| Structure (SMILES) | -Log KB |
| --- | --- |
| CC(O)C(C)OC(=O)C1CC2c3cccc4c3c(cn4C3CCCC3)CC2N(C)C1 (stereo not given) | < 7 |
| CCC(CC)n1cc2c3c(cccc31)C1CC(C(=O)OC)CN(C)C1C2 (stereo not given) | < 7 |
| CCC(CC)n1cc2c3c(cccc31)C1CC(C(=O)OC(C)C(C)O)CN(C)C1C2 (stereo not given) | < 7 |
